In ChEMBL document CHEMBL1629545, “A morpholino oligomer targeting highly conserved internal ribosome entry site sequence is able to inhibit multiple species of picornavirus” (Antimicrob Agents Chemother, 2008):
Calls of active or inactive are those of the source. No cut-off for these calls is given here.

Legend:
[1] = tested on: HeLa; experiment: Cytotoxicity against human HeLa cells 10 uM after 24 hrs by MTS assay; assay type: cell-based
Outline: (§1)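 HeLa cells at ~80% confluence, uninfected, exposed to 1–100 μM PPMO or water (mock) in serum-free DMEM-F-12 (1:1) for 24 h. MTS reagent was added for 4 h and absorbance read at 492 nm. Viability was expressed as percent of water-treated cells (set to 100%), averaged over 12 wells.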

[2] = tested on: HeLa; experiment: Cytotoxicity against human HeLa cells at 10 uM by MTS assay; assay type: cell-based; outline: as §1
[3] = tested on: Poliovirus 1; experiment: Antiviral activity against Human poliovirus type 1 infected in Human HeLa cell assessed as inhibition of translation at 10 ug/ml by luciferase reporter gene assay; assay type: functional, organism-based
Outline: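 In-cell translation control: HeLa cells electroporated with 20 μg PV1-Luc replicon RNA were placed in medium with 10 μg/ml puromycin at 37°C in 5% CO2. Luciferase in lysates was read by luminometer at hourly time points after transfection. Two experiments were averaged.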

[4] = tested on: Vero; experiment: Cytotoxicity against African green monkey Vero cells at 10 uM after 24 hrs by MTS assay; assay type: cell-based; details: chlorocebus sabaeus
[5] = tested on: SK-N-MC; experiment: Cytotoxicity against human SK-N-MC cell at 10 uM after 24 hrs by MTS assay; assay type: cell-based

`Cc1cn([C@H]2CN(P(=O)(OC[C@@H]3CN(P(=O)(OC[C@@H]4CN(P(=O)(OC[C@@H]5CN(P(=O)(OC[C@@H]6CN(P(=O)(OC[C@@H]7CN(P(=O)(OC[C@@H]8CN(P(=O)(OC[C@@H]9CN(P(=O)(OC[C@@H]%10CN(P(=O)(OC[C@@H]%11CN(P(=O)(OC[C@@H]%12CNC[C@H](n%13cnc%14c(N)ncnc%14%13)O%12)N(C)C)C[C@H](n%12cnc%13c(N)ncnc%13%12)O%11)N(C)C)C[C@H](n%11cnc%12c(N)ncnc%12%11)O%10)N(C)C)C[C@H](n%10cc(C)c(=O)[nH]c%10=O)O9)N(C)C)C[C@H](n9cc(C)c(=O)[nH]c9=O)O8)N(C)C)C[C@H](n8cnc9c(N)ncnc98)O7)N(C)C)C[C@H](n7cnc8c(N)ncnc87)O6)N(C)C)C[C@H](n6cnc7c(=O)[nH]c(N)nc76)O5)N(C)C)C[C@H](n5ccc(N)nc5=O)O4)N(C)C)C[C@H](n4ccc(N)nc4=O)O3)N(C)C)C[C@@H](COP(=O)(N(C)C)N3C[C@@H](COP(=O)(N(C)C)N4C[C@@H](COP(=O)(N(C)C)N5C[C@@H](COP(=O)(N(C)C)N6C[C@@H](COP(=O)(N(C)C)N7C[C@@H](COP(=O)(N(C)C)N8C[C@@H](COP(=O)(N(C)C)N9C[C@@H](COP(=O)(N(C)C)N%10C[C@@H](COP(=O)(N(C)C)N%11CCN(C(=O)CCNC(=O)CCCCCNC(=O)[C@H](CCCNC(=N)N)NC(=O)CCCCCNC(=O)[C@H](CCCNC(=N)N)NC(=O)[C@H](CCCNC(=N)N)NC(=O)CCCCCNC(=O)[C@H](CCCNC(=N)N)NC(=O)[C@H](CCCNC(=N)N)NC(=O)CCCCCNC(=O)[C@H](CCCNC(=N)N)NC(=O)[C@H](CCCNC(=N)N)NC(=O)CCCCCNC(=O)[C@@H](N)CCCNC(=N)N)CC%11)O[C@@H](n%11cc(C)c(=O)[nH]c%11=O)C%10)O[C@@H](n%10cc(C)c(=O)[nH]c%10=O)C9)O[C@@H](n9cc(C)c(=O)[nH]c9=O)C8)O[C@@H](n8cc(C)c(=O)[nH]c8=O)C7)O[C@@H](n7cc(C)c(=O)[nH]c7=O)C6)O[C@@H](n6cc(C)c(=O)[nH]c6=O)C5)O[C@@H](n5cc(C)c(=O)[nH]c5=O)C4)O[C@@H](n4ccc(N)nc4=O)C3)O2)c(=O)[nH]c1=O` (stereo not given in full) was tested, and the Activity [1] was “Toxic”, the Activity [2] was “Non-toxic” and the Activity [3] was “inactive”. The Activity [4] was “Non-toxic” and the Activity [5] was “Non-toxic”.
In the case of `Cc1cn([C@H]2CN(P(=O)(OC[C@@H]3CN(P(=O)(OC[C@@H]4CN(P(=O)(OC[C@@H]5CN(P(=O)(OC[C@@H]6CN(P(=O)(OC[C@@H]7CN(P(=O)(OC[C@@H]8CN(P(=O)(OC[C@@H]9CN(P(=O)(OC[C@@H]%10CN(P(=O)(OC[C@@H]%11CN(P(=O)(OC[C@@H]%12CN(P(=O)(OC[C@@H]%13CN(P(=O)(OC[C@@H]%14CN(P(=O)(OC[C@@H]%15CN(P(=O)(OC[C@@H]%16CN(P(=O)(OC[C@@H]%17CN(P(=O)(OC[C@@H]%18CN(P(=O)(OC[C@@H]%19CN(P(=O)(OC[C@@H]%20CN(P(=O)(OC[C@@H]%21CN(P(=O)(OC[C@@H]%22CNC[C@H](n%23cnc%24c(N)ncnc%24%23)O%22)N(C)C)C[C@H](n%22cc(C)c(=O)[nH]c%22=O)O%21)N(C)C)C[C@H](n%21ccc(N)nc%21=O)O%20)N(C)C)C[C@H](n%20cnc%21c(N)ncnc%21%20)O%19)N(C)C)C[C@H](n%19cc(C)c(=O)[nH]c%19=O)O%18)N(C)C)C[C@H](n%18cc(C)c(=O)[nH]c%18=O)O%17)N(C)C)C[C@H](n%17cnc%18c(=O)[nH]c(N)nc%18%17)O%16)N(C)C)C[C@H](n%16cnc%17c(=O)[nH]c(N)nc%17%16)O%15)N(C)C)C[C@H](n%15cnc%16c(=O)[nH]c(N)nc%16%15)O%14)N(C)C)C[C@H](n%14cnc%15c(N)ncnc%15%14)O%13)N(C)C)C[C@H](n%13cc(C)c(=O)[nH]c%13=O)O%12)N(C)C)C[C@H](n%12cnc%13c(=O)[nH]c(N)nc%13%12)O%11)N(C)C)C[C@H](n%11cnc%12c(=O)[nH]c(N)nc%12%11)O%10)N(C)C)C[C@H](n%10cnc%11c(N)ncnc%11%10)O9)N(C)C)C[C@H](n9cnc%10c(=O)[nH]c(N)nc%109)O8)N(C)C)C[C@H](n8cc(C)c(=O)[nH]c8=O)O7)N(C)C)C[C@H](n7ccc(N)nc7=O)O6)N(C)C)C[C@H](n6cnc7c(N)ncnc76)O5)N(C)C)C[C@H](n5cnc6c(=O)[nH]c(N)nc65)O4)N(C)C)C[C@H](n4ccc(N)nc4=O)O3)N(C)C)C[C@@H](COP(=O)(N(C)C)N3CCN(C(=O)CCNC(=O)CCCCCNC(=O)[C@H](CCCNC(=N)N)NC(=O)CCCCCNC(=O)[C@H](CCCNC(=N)N)NC(=O)[C@H](CCCNC(=N)N)NC(=O)CCCCCNC(=O)[C@H](CCCNC(=N)N)NC(=O)[C@H](CCCNC(=N)N)NC(=O)CCCCCNC(=O)[C@H](CCCNC(=N)N)NC(=O)[C@H](CCCNC(=N)N)NC(=O)CCCCCNC(=O)[C@@H](N)CCCNC(=N)N)CC3)O2)c(=O)[nH]c1=O` (stereo not given in full), the Activity [1] is reported as “Toxic”, the Activity [2] is reported as “Non-toxic” and the Activity [3] is reported as “inactive”. The Activity [4] was “Non-toxic” and the Activity [5] was “Non-toxic”.
For `Cc1cn([C@H]2CN(P(=O)(OC[C@@H]3CN(P(=O)(OC[C@@H]4CN(P(=O)(OC[C@@H]5CN(P(=O)(OC[C@@H]6CNC[C@H](n7cnc8c(N)ncnc87)O6)N(C)C)C[C@H](n6cnc7c(N)ncnc76)O5)N(C)C)C[C@H](n5cc(C)c(=O)[nH]c5=O)O4)N(C)C)C[C@H](n4cc(C)c(=O)[nH]c4=O)O3)N(C)C)C[C@@H](COP(=O)(N(C)C)N3C[C@@H](COP(=O)(N(C)C)N4C[C@@H](COP(=O)(N(C)C)N5C[C@@H](COP(=O)(N(C)C)N6C[C@@H](COP(=O)(N(C)C)N7C[C@@H](COP(=O)(N(C)C)N8C[C@@H](COP(=O)(N(C)C)N9C[C@@H](COP(=O)(N(C)C)N%10C[C@@H](COP(=O)(N(C)C)N%11C[C@@H](COP(=O)(N(C)C)N%12C[C@@H](COP(=O)(N(C)C)N%13C[C@@H](COP(=O)(N(C)C)N%14C[C@@H](COP(=O)(N(C)C)N%15C[C@@H](COP(=O)(N(C)C)N%16C[C@@H](COP(=O)(N(C)C)N%17C[C@@H](COP(=O)(N(C)C)N%18C[C@@H](COP(=O)(N(C)C)N%19C[C@@H](COP(=O)(N(C)C)N%20C[C@@H](COP(=O)(N(C)C)N%21C[C@@H](COP(=O)(N(C)C)N%22CCN(C(=O)CCNC(=O)CCCCCNC(=O)[C@H](CCCNC(=N)N)NC(=O)CCCCCNC(=O)[C@H](CCCNC(=N)N)NC(=O)[C@H](CCCNC(=N)N)NC(=O)CCCCCNC(=O)[C@H](CCCNC(=N)N)NC(=O)[C@H](CCCNC(=N)N)NC(=O)CCCCCNC(=O)[C@H](CCCNC(=N)N)NC(=O)[C@H](CCCNC(=N)N)NC(=O)CCCCCNC(=O)[C@@H](N)CCCNC(=N)N)CC%22)O[C@@H](n%22cnc%23c(=O)[nH]c(N)nc%23%22)C%21)O[C@@H](n%21cnc%22c(=O)[nH]c(N)nc%22%21)C%20)O[C@@H](n%20cc(C)c(=O)[nH]c%20=O)C%19)O[C@@H](n%19cnc%20c(N)ncnc%20%19)C%18)O[C@@H](n%18ccc(N)nc%18=O)C%17)O[C@@H](n%17cnc%18c(N)ncnc%18%17)C%16)O[C@@H](n%16cnc%17c(N)ncnc%17%16)C%15)O[C@@H](n%15ccc(N)nc%15=O)C%14)O[C@@H](n%14ccc(N)nc%14=O)C%13)O[C@@H](n%13ccc(N)nc%13=O)C%12)O[C@@H](n%12ccc(N)nc%12=O)C%11)O[C@@H](n%11cc(C)c(=O)[nH]c%11=O)C%10)O[C@@H](n%10cnc%11c(=O)[nH]c(N)nc%11%10)C9)O[C@@H](n9cc(C)c(=O)[nH]c9=O)C8)O[C@@H](n8cnc9c(=O)[nH]c(N)nc98)C7)O[C@@H](n7ccc(N)nc7=O)C6)O[C@@H](n6cc(C)c(=O)[nH]c6=O)C5)O[C@@H](n5cnc6c(=O)[nH]c(N)nc65)C4)O[C@@H](n4cc(C)c(=O)[nH]c4=O)C3)O2)c(=O)[nH]c1=O` (stereo not given in full), the Activity [1] was “Toxic”, the Activity [2] was “Non-toxic” and the Activity [3] was “inactive”. The Activity [4] was “Non-toxic” and the Activity [5] was “Non-toxic”.
